Data on 16 compounds can be found in ChEMBL document CHEMBL1132203, “Synthesis and biological properties of novel pyridinioalkanoyl thiolesters (PATE) as anti-HIV-1 agents that target the viral nucleocapsid protein zinc fingers” (J Med Chem, 1999).

The test system of experiment [1] is Human immunodeficiency virus 1. In words: Effective antiviral concentration against HIV-1 infected CEM-SS cells. Type of experiment: functional, organism-based. To be noted: Human immunodeficiency virus 1, CEM-SS. The gist of the method: (§1)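 CEM-SS cells infected with HIV-1 RF at MOI 0.01, scored by XTT dye-reduction cytoprotection. EC50 is the concentration giving 50% protection of infected cells. IC50 is the concentration causing 50% cytotoxicity (growth inhibition). High test concentration 316 μM.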

The subject of experiment [2] is Human immunodeficiency virus 1. In words: Nucleocapsid p7 protein (NCp7) zinc finger domain reactivity was measured by Trp37 fluorescence assay expressed as the average decrease in relative fluorescence units over 30 min. Type of experiment: functional. The procedure, abridged: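 Recombinant HIV-1 NCp7 (pET3A construct expressed in E. coli BL21); intrinsic fluorescence of Trp37 in the C-terminal zinc finger monitored over 30 min after compound addition. Value is the mean fall in relative fluorescence units per minute across 30 min, taken as a readout of Zn ejection. Dithiane or DIBA-1 served as reference. Where glutathione pretreatment was used, 2 mM compound was held 2 h at 37 °C with 2–8 M excess reduced glutathione, then diluted 40-fold to 50 μM final compound.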

The test system of experiment [3] is Human immunodeficiency virus 1. In words: Antiviral activity against HIV-1 infected CEM-SS cells was determined in XTT cytoprotection assay. Type of experiment: functional, organism-based. The note with it: Human immunodeficiency virus 1, CEM-SS. The procedure, abridged: as §1

In general, EC50 refers to the midpoint of the concentration-response curve. The low end stands for greater potency, the high end for weaker potency. What is called IC50 is the concentration needed to halve the response being measured.

In experiment [1], `Nc1ccc(S(=O)(=O)c2ccc(NC(=O)c3ccccc3SSc3ccccc3C(=O)Nc3ccc(S(=O)(=O)c4ccc(N)cc4)cc3)cc2)cc1` displayed an EC50 of 4.3 µM. For the same compound, in experiment [2], the Activity was 3.3 RFU min-1. Further, the half-maximal inhibitory concentration (IC50) in experiment [3] is greater than 316 µM.

In turn, `CC(=O)Nc1ccc(S(=O)(=O)c2ccc(NC(=O)c3ccccc3SSc3ccccc3C(=O)Nc3ccc(S(=O)(=O)c4ccc(NC(C)=O)cc4)cc3)cc2)cc1` registered an EC50 in experiment [1] of 1.5 µM. This compound registered an Activity in experiment [2] of 5.9 RFU min-1. For the same compound, in experiment [3], inhibition was half-maximal at 160 µM (IC50).

`O=c1c2ccccc2sn1-c1ccc(S(=O)(=O)c2ccc(NS(=O)(=O)Cc3ccccc3[N+](=O)[O-])cc2)cc1` returned a 50% effective concentration (EC50) in experiment [1] of 3.2 µM. This compound also came in with an Activity in experiment [2] of 2 RFU min-1. This compound showed a 50% inhibitory concentration (IC50) in experiment [3] of 59.5 µM.

In experiment [1], `Nc1cccc(S(=O)(=O)c2cccc(NC(=O)c3ccccc3SSc3ccccc3C(=O)Nc3cccc(S(=O)(=O)c4cccc(N)c4)c3)c2)c1` came in with a concentration giving a half-maximal response (EC50) of 1 µM. This compound came in with an Activity in experiment [2] of 0.92 RFU min-1. For the same compound, the half-maximal inhibitory concentration (IC50) in experiment [3] amounted to 81.5 µM.

As to `O=C(Nc1ccc(S(=O)(=O)c2ccc(NC(=O)c3ccccc3SSc3ccccc3C(=O)Nc3ccc(S(=O)(=O)c4ccc(NC(=O)c5ccc([N+](=O)[O-])cc5)cc4)cc3)cc2)cc1)c1ccc([N+](=O)[O-])cc1`, the 50% effective concentration (EC50) in experiment [1] is 78 µM. The compound further yielded an Activity in experiment [2] of 2.9 RFU min-1. In experiment [3], this compound showed a concentration for half-maximal inhibition (IC50) greater than 316 µM.

As for `CC(=O)Nc1ccc(S(=O)(=O)c2ccc(NC(=O)c3ccccc3SC(=O)CCCC[n+]3ccccc3)cc2)cc1.[Br-]`, in experiment [1], the midpoint of the response, the EC50, lay at 4.6 µM. Also, the Activity in experiment [2] is reported as 1.7 RFU min-1. The compound also had a half-maximal inhibitory concentration (IC50) in experiment [3] of 288 µM.

In experiment [1], `CC(=O)Nc1ccc(S(=O)(=O)Nc2ccc(S(=O)(=O)c3ccc(NC(=O)c4ccccc4SSc4ccccc4C(=O)Nc4ccc(S(=O)(=O)c5ccc(NS(=O)(=O)c6ccc(NC(C)=O)cc6)cc5)cc4)cc3)cc2)cc1` displayed an EC50 of 1 µM. In experiment [2], this compound displayed an Activity of 5.9 RFU min-1. For the same compound, the half-inhibitory concentration (IC50) in experiment [3] came out at 12.7 µM.

As for `O=C(Nc1ccc(S(=O)(=O)c2ccc([N+](=O)[O-])cc2)cc1)c1ccccc1SSc1ccccc1C(=O)Nc1ccc(S(=O)(=O)c2ccc([N+](=O)[O-])cc2)cc1`, the EC50 in experiment [1] turned out to be 12.2 µM. Also, the Activity in experiment [2] was 2.9 RFU min-1. This compound also showed an IC50 in experiment [3] greater than 316 µM.

For `CC(=O)NS(=O)(=O)c1ccc(NC(=O)c2ccccc2SC(=O)CCCC[n+]2cccc(Cl)c2)cc1.[Br-]`, in experiment [1], the EC50 was 54 µM. This compound had an Activity in experiment [2] of 0.2 RFU min-1. Besides, inhibition in experiment [3] was half-maximal at 264 µM (IC50).

In experiment [1], `CC(=O)Nc1cccc(S(=O)(=O)c2cccc(NC(=O)c3ccccc3SC(=O)CCCC[n+]3ccccc3)c2)c1.[Br-]` had a concentration for a half-maximal effect (EC50) of 4.9 µM. In experiment [2], the Activity was 1.1 RFU min-1. For the same compound, inhibition in experiment [3] was half-maximal at 205 µM (IC50).

In experiment [1], `NS(=O)(=O)c1ccc(CNC(=O)c2ccccc2SC(=O)CCCC[n+]2ccccc2)cc1.[Br-]` had an EC50 of 1.1 µM. In experiment [2], this compound showed an Activity of 1.4 RFU min-1. For the same compound, the IC50 in experiment [3] amounted to 55 µM.

In experiment [1], `CC(=O)NS(=O)(=O)c1ccc(NC(=O)c2ccccc2SC(C)=O)cc1` showed an EC50 of 2.8 µM. In experiment [2], this compound displayed an Activity of 4.2 RFU min-1. In experiment [3], the 50% inhibitory concentration (IC50) came out at 56.7 µM.

In experiment [1], `CC(=O)Nc1ccc(S(=O)(=O)Nc2ccc(S(=O)(=O)c3ccc(-n4sc5ccccc5c4=O)cc3)cc2)cc1` returned an EC50 of 9.6 µM. In experiment [2], the Activity is 7.9 RFU min-1. The IC50 in experiment [3] came to 188 µM.

In the case of `CC(=O)NS(=O)(=O)c1ccc(NC(=O)c2ccccc2SC(=O)CCC[n+]2ccccc2)cc1.[Br-]`, the EC50 in experiment [1] worked out at 10.1 µM. This compound gave an Activity in experiment [2] of 2.2 RFU min-1. In experiment [3], this compound returned an IC50 of 175 µM.

`NS(=O)(=O)c1ccc(CCn2sc3ccccc3c2=O)cc1` gave an EC50 in experiment [1] of 2 µM. In addition, the Activity in experiment [2] is listed as 2.7 RFU min-1. Also, half-maximal inhibition in experiment [3] (IC50) was put at 45.5 µM.

With `CC(=O)NS(=O)(=O)c1ccc(NC(=O)c2ccccc2SC(=O)CCCl)cc1`, the response in experiment [1] was half-maximal at 4.2 µM (EC50). Also, the Activity in experiment [2] is on record as 9.2 RFU min-1. This compound also registered a 50% inhibitory concentration (IC50) in experiment [3] of 62 µM.
